# Data reported in ChEMBL document CHEMBL1781911, “Verrucamides A-D, antibacterial cyclopeptides from Myrothecium verrucaria” (J Nat Prod, 2011).
# Square brackets hold non-standard residues; d marks the D form. Peptide text beside a SMILES is read from it. NMeT = CN[C@H](C(=O)O)[C@@H](C)O; aIle = CC[C@@H](C)[C@H](N)C(=O)O; dNMeF = CN[C@H](Cc1ccccc1)C(=O)O; NMeV = CN[C@H](C(=O)O)C(C)C; NMeS = CN[C@@H](CO)C(=O)O; dNMeA = CN[C@H](C)C(=O)O
# System: Staphylococcus aureus
# Test: Antibacterial activity against Staphylococcus aureus Col CGMCC 1.2465 after 24 hrs by NCCLS […] method
# Assay type: functional, organism-based
# Conditions: COL CGMCC 1.2465, 24 h
# How it was run: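 Broth microdilution in triplicate per NCCLS guidance; strain grown in Mueller-Hinton broth, 3-4 colonies cultured at 37 °C for 24 h, final inoculum 10^6 cells/mL in MHB. Samples from 10 mg/mL DMSO stocks, serially diluted; ampicillin positive control. Incubated 37 °C for 24 h, growth read as absorbance at 595 nm.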
SMILES,IC50 [µg/mL],MIC [µg/mL]
CC1(C)S[C@@H]2[C@H](NC(=O)[C@H](N)c3ccccc3)C(=O)N2[C@H]1C(=O)O [AMPICILLIN],0.09,0.625
CC[C@@H](C)[C@@H]1NC(=O)CNC(=O)[C@@H](C)N(C)C(=O)[C@H](C(C)C)NC(=O)[C@H]([C@@H](C)O)N(C)C(=O)[C@H](C(C)C)NC(=O)[C@H]([C@@H](C)O)N(C)C(=O)[C@H](C(C)C)NC(=O)CNC(=O)[C@@H](Cc2ccccc2)N(C)C(=O)[C@H](C(C)C)NC(=O)[C@H](CO)NC(=O)[C@H]([C@H](C)CC)N(C)C(=O)[C@H](CO)N(C)C1=O [VERRUCAMIDE A],3.59,10
CC[C@@H](C)[C@@H]1NC(=O)CNC(=O)[C@@H](C)N(C)C(=O)[C@H](C(C)C)NC(=O)[C@H]([C@@H](C)O)N(C)C(=O)[C@H](C(C)C)NC(=O)[C@H]([C@@H](C)O)N(C)C(=O)[C@H](C(C)C)NC(=O)CNC(=O)[C@@H](Cc2ccccc2)N(C)C(=O)[C@H](C(C)C)NC(=O)[C@H](CO)NC(=O)[C@H](C(C)C)N(C)C(=O)[C@H](CO)N(C)C1=O [VERRUCAMIDE B] (cyclo(GV[NMeT]V[NMeT]V[dNMeA]G[aIle][NMeS][NMeV]SV[dNMeF])),5.31,20
CC[C@@H](C)[C@H]1C(=O)N[C@@H](CO)C(=O)N[C@@H](C(C)C)C(=O)N(C)[C@H](Cc2ccccc2)C(=O)NCC(=O)N[C@@H](C(C)C)C(=O)N(C)[C@@H]([C@@H](C)O)C(=O)N[C@@H](C(C)C)C(=O)N(C)[C@@H]([C@@H](C)O)C(=O)N[C@@H](C(C)C)C(=O)N(C)[C@H](C)C(=O)NCC(=O)N[C@@H](C(C)C)C(=O)N(C)[C@@H](CO)C(=O)N1C [VERRUCAMIDE C],4.45,10
CC(C)[C@@H]1NC(=O)[C@H]([C@@H](C)O)N(C)C(=O)[C@H](C(C)C)NC(=O)[C@H]([C@@H](C)O)N(C)C(=O)[C@H](C(C)C)NC(=O)CNC(=O)[C@@H](Cc2ccccc2)N(C)C(=O)[C@H](C(C)C)NC(=O)[C@H](CO)NC(=O)[C@H](C(C)C)N(C)C(=O)[C@H](CO)N(C)C(=O)[C@H](C(C)C)NC(=O)CNC(=O)[C@@H](C)N(C)C1=O [VERRUCAMIDE D],9.09,40
